Experimental data taken from ChEMBL document CHEMBL2146480, “Discovery of Phenylaminopyridine Derivatives as Novel HIV-1 Non-nucleoside Reverse Transcriptase Inhibitors” (ACS Med Chem Lett, 2012).
Values after ≈ are worked out from the molar mass of the structure shown. One block for each compound: values may come before it.

How the values were obtained:
[1] = system: Human immunodeficiency virus 1; assay: Antiviral activity against wild type HIV1 LAI infected in human CEM174 cells assessed as inhibition of viral replication preincubated for 1 hr prior to viral infection measured after 5 days; format: functional, organism-based; conditions: Human immunodeficiency virus 1, LAI
[2] = Cytotoxicity against human CEM174 cells assessed as cell viability; format: cell-based
Method in brief: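 Values are geometric means of two determinations, each within 25% of the mean.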

[3] = Solubility of the compound in distilled water at pH 7.4; format: physicochemical
[4] = Solubility of the compound in distilled water at pH 2.1; format: physicochemical
[5] = molecular target: Human immunodeficiency virus type 1 reverse transcriptase (Human immunodeficiency virus 1, UniProt Q72547); assay: Inhibition of RNA-dependent DNA polymerase activity of wild type N-terminal His6x-tagged HIV 1 reverse transcriptase p66/p51 expressed in Escherichia coli (DE3) rosetta cells preincubated for 30 mins by SPA assay
[6] = molecular target: Human immunodeficiency virus type 1 reverse transcriptase (Human immunodeficiency virus 1, UniProt Q72547, K103N); assay: Inhibition of RNA-dependent DNA polymerase activity of N-terminal His6x-tagged HIV 1 reverse transcriptase K103N mutant expressed in Escherichia coli (DE3) rosetta cells preincubated for 30 mins by SPA assay
[7] = system: Human immunodeficiency virus type 1 reverse transcriptase (Human immunodeficiency virus 1), Q72547 [UNDEFINED MUTATION]; assay: Resistant ratio of IC50 for HIV 1 reverse transcriptase K103N mutant to IC50 for wild type HIV 1 reverse transcriptase
Method in brief: (§1)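 Fold resistance is IC50 against the mutant RT divided by IC50 against wild-type RT. Both IC50s come from the RNA-dependent DNA polymerase inhibition assay, each taken as the geometric mean of two determinations.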

[8] = molecular target: Human immunodeficiency virus type 1 reverse transcriptase (Human immunodeficiency virus 1, UniProt Q72547, Y181C); assay: Inhibition of RNA-dependent DNA polymerase activity of N-terminal His6x-tagged HIV 1 reverse transcriptase Y181C mutant expressed in Escherichia coli (DE3) rosetta cells preincubated for 30 mins by SPA assay
[9] = system: Human immunodeficiency virus 1; assay: Resistant ratio of IC50 for HIV 1 reverse transcriptase Y181C mutant to IC50 for wild type HIV 1 reverse transcriptase; method in brief: as §1
[10] = molecular target: Voltage-gated inwardly rectifying potassium channel KCNH2 (Homo sapiens, UniProt Q12809); assay: Inhibition of recombinant human ERG channel IKr expressed in CHO cells by patch clamp assay
[11] = Half life in rat at 1.10 mg/kg, iv and 10.7 mg/kg, po; format: ADME, organism-based; conditions: in vivo
Method in brief: (§2)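 Both routes were formulated at 1.0 mg/mL in 50% PEG. Parameters reported are Vd, AUCpo, oral bioavailability, clearance and half-life.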

[12] = Volume of distribution in rat at 1.10 mg/kg, iv and 10.7 mg/kg, po; format: ADME, organism-based; conditions: in vivo, 1.1 mg/kg; method in brief: as §2
[13] = AUC in rat at 10.7 mg/kg, po; format: ADME, organism-based; parameters: dose 10.7 mg/kg, route oral; conditions: plasma; method in brief: as §2
[14] = Oral bioavailability in rat at 10.7 mg/kg; format: ADME, organism-based; conditions: in vivo; method in brief: as §2
[15] = Clearance in rat at 1.10 mg/kg, iv and 10.7 mg/kg, po; format: ADME, organism-based; conditions: in vivo, 1.1 mg/kg; method in brief: as §2
[16] = Half life in rat at 1.19 mg/kg, iv and 10.9 mg/kg, po; format: ADME, organism-based; conditions: in vivo
Method in brief: (§3)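 The iv and po formulation was 1.0 mg/mL in 40% PEG. Vd, AUCpo, F, clearance and t1/2 were derived.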

[17] = Volume of distribution in rat at 1.19 mg/kg, iv and 10.9 mg/kg, po; format: ADME, organism-based; conditions: in vivo; method in brief: as §3
[18] = AUC in rat at 10.9 mg/kg, po; format: ADME, organism-based; parameters: dose 10.9 mg/kg, route oral; conditions: plasma; method in brief: as §3
[19] = Oral bioavailability in rat at 10.9 mg/kg; format: ADME, organism-based; conditions: in vivo; method in brief: as §3
[20] = Clearance in rat at 1.19 mg/kg, iv and 10.9 mg/kg, po; format: ADME, organism-based; conditions: in vivo; method in brief: as §3
[21] = Solubility of the compound in distilled water; format: physicochemical
Method in brief: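 Solubility was measured on the HCl salt in distilled water.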

[22] = Volume of distribution in rat at 0.94 mg/kg, iv and 9.44 mg/kg, po; format: ADME, organism-based; conditions: in vivo
Method in brief: (§4)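 Rats given a single iv dose of 0.94 mg/kg and a single oral dose of 9.44 mg/kg. Both iv and po formulations were 1.0 mg/mL in 20% HP-β-CD. Vd, oral AUC, F, clearance and t1/2 were derived from plasma exposure.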

[23] = AUC in rat 9.44 mg/kg, po; format: ADME, organism-based; parameters: dose 9.44 mg/kg, route oral; conditions: plasma; method in brief: as §4
[24] = Oral bioavailability in rat at 9.44 mg/kg; format: ADME, organism-based; conditions: in vivo; method in brief: as §4
[25] = Clearance in rat at 0.94 mg/kg, iv and 9.44 mg/kg, po; format: ADME, organism-based; conditions: in vivo; method in brief: as §4
[26] = Half life in rat at 0.94 mg/kg, iv and 9.44 mg/kg, po; format: ADME, organism-based; conditions: in vivo; method in brief: as §4
[27] = Induction of CYP3A4 mRNA expression in human Fa2N-4 cells up to 10 uM after 24 hrs; format: ADME, cell-based; conditions: fa2n-4, 24 h

Voltage-gated inwardly rectifying potassium channel KCNH2, sequence (Q12809 whole entry): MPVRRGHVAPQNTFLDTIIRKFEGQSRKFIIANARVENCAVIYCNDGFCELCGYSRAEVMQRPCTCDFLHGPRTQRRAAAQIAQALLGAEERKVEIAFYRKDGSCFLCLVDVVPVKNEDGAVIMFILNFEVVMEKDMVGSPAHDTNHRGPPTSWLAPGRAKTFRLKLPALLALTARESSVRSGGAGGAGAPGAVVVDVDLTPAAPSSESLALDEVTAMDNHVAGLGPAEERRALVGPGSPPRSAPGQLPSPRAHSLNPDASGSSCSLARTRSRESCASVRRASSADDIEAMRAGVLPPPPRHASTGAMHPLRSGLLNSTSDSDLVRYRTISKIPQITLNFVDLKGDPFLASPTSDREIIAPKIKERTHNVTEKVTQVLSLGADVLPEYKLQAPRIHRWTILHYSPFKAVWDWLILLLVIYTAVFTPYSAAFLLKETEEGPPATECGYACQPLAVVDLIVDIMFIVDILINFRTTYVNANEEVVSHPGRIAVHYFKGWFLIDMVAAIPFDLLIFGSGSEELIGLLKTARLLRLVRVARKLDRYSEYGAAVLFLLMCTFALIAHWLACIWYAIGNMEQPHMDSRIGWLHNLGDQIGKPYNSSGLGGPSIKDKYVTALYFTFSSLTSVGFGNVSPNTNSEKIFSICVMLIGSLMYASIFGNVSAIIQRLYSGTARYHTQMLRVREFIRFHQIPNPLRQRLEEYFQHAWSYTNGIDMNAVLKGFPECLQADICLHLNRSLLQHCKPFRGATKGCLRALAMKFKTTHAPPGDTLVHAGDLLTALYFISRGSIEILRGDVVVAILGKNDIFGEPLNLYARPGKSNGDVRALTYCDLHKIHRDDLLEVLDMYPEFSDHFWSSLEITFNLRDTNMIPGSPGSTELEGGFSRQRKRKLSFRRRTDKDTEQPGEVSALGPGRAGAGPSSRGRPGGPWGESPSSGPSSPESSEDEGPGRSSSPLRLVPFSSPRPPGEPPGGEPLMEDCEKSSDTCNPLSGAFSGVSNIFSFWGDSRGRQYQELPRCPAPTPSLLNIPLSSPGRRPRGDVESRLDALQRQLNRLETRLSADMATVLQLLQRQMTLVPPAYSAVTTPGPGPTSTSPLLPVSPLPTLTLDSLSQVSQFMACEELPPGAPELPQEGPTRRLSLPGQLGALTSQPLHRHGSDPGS

EC50 [1]: 2.2 µM
Compound: Cc1ccccc1-c1cccc(NCc2cc(-c3ccccc3)[nH]n2)c1
CC50 [2]: > 10 µM

EC50 [1]: 0.0043 µM
Compound: Cc1cc(C#N)ccc1-c1ccnc(NCc2cc(-c3ccccc3)[nH]n2)n1
CC50 [2]: > 10 µM

EC50 [1]: 0.016 µM
Compound: Cc1cc(C#N)ccc1-c1cncc(NCc2cc(-c3ccccc3)[nH]n2)c1
CC50 [2]: > 10 µM

Compound: Cc1cc(C#N)ccc1-c1ccnc(NCc2cc(-c3ccccn3)[nH]n2)c1
EC50 [1]: 0.0036 µM
CC50 [2]: > 10 µM
solubility [3]: 0.71 µM (≈ 0.26 µg/mL)
solubility [4]: > 545 µM
IC50 [5]: 0.01 µM
IC50 [6]: 0.134 µM
Ratio IC50 [7]: 13
IC50 [8]: 0.084 µM
Ratio IC50 [9]: 8.4
IC50 [10]: 1.1 µM

Compound: Cc1ccnc2c1NC(=O)c1cccnc1N2C1CC1 [NEVIRAPINE]
EC50 [1]: 0.15 µM
CC50 [2]: > 10 µM

Compound: Cc1cc(C#N)ccc1-c1ccnc(NCc2n[nH]c3nc(N)ccc23)c1
EC50 [1]: 0.0019 µM
CC50 [2]: > 10 µM
solubility [3]: 0.34 µM (≈ 0.121 µg/mL)
solubility [4]: > 884 µM
IC50 [5]: 0.0059 µM
IC50 [6]: 0.036 µM
IC50 [8]: 0.016 µM
half-life [11]: 2.5 h
Vd [12]: 1.26 L/kg
AUC [13]: 20 µM·h
bioavailability [14]: 72%
clearance [15]: 14 mL/min/kg

EC50 [1]: 1.2 µM
Compound: Cc1ccccc1-c1cncc(NCc2cc(-c3ccccc3)[nH]n2)c1
CC50 [2]: > 10 µM

EC50 [1]: 1.29 µM
Compound: c1ccc(-c2cnnc(NCc3cc(-c4ccccc4)[nH]n3)n2)cc1
CC50 [2]: > 10 µM

EC50 [1]: 0.366 µM
Compound: Cc1ccccc1-c1ccnc(NCc2cc(-c3ccccc3)[nH]n2)n1
CC50 [2]: > 10 µM

Compound: Cc1cc(C#N)ccc1-c1ccnc(NCc2n[nH]c(-c3ccccc3)c2Cl)c1
EC50 [1]: 0.0068 µM
CC50 [2]: > 10 µM
solubility [3]: 2.1 µM (≈ 0.84 µg/mL)
solubility [4]: 45 µM (≈ 18 µg/mL)
IC50 [5]: 0.0051 µM
IC50 [6]: 0.011 µM
IC50 [8]: 0.0063 µM
half-life [16]: 3.1 h
Vd [17]: 2.08 L/kg
AUC [18]: 34 µM·h
bioavailability [19]: 71%
clearance [20]: 8.7 mL/min/kg

Compound: Cc1cc(C#N)ccc1-c1ccnc(NCc2n[nH]c3nc(F)ccc23)c1
EC50 [1]: 0.00035 µM
CC50 [2]: > 10 µM
solubility [3]: 1.8 µM (≈ 0.645 µg/mL)
IC50 [5]: 0.0019 µM
IC50 [6]: 0.01 µM
IC50 [8]: 0.0077 µM

EC50 [1]: 2.3 µM
Compound: Cc1cccc(-c2cnnc(NCc3cc(-c4ccccc4)[nH]n3)n2)c1
CC50 [2]: > 10 µM

EC50 [1]: > 10 µM
Compound: Cc1ccc(-c2cnnc(NCc3cc(-c4ccccc4)[nH]n3)n2)cc1
CC50 [2]: > 10 µM

EC50 [1]: 0.149 µM
Compound: Cc1ccccc1-c1ccnc(NCc2cc(-c3ccccc3)[nH]n2)c1
CC50 [2]: > 10 µM

EC50 [1]: 0.265 µM
Compound: c1ccc(-c2cc(CNc3nncc(-c4cccc5ccccc45)n3)n[nH]2)cc1
CC50 [2]: > 10 µM

Compound: Cc1cc(C#N)ccc1-c1ccnc(NCc2n[nH]c(-c3ccccn3)c2Cl)c1.Cl
solubility [21]: 100 µM

EC50 [1]: 0.91 µM
Compound: Cc1ccccc1-c1cncc(NCc2cc(-c3ccccc3)[nH]n2)n1
CC50 [2]: > 10 µM

EC50 [1]: 0.124 µM
Compound: Cc1ccccc1-c1cnnc(NCc2cc(-c3ccccc3)[nH]n2)n1
CC50 [2]: > 10 µM

EC50 [1]: 0.0008 µM
Compound: Cc1cc(C#N)ccc1-c1ccnc(NCc2cc(-c3ccccc3)[nH]n2)c1
CC50 [2]: > 10 µM

Compound: Cc1cc(C#N)ccc1-c1ccnc(NCc2n[nH]c(-c3ccccn3)c2Cl)c1
EC50 [1]: 0.0002 µM
CC50 [2]: > 10 µM
solubility [3]: 1.1 µM (≈ 0.441 µg/mL)
solubility [4]: 132 µM (≈ 52.9 µg/mL)
IC50 [5]: 0.003 µM
IC50 [6]: 0.016 µM
IC50 [8]: 0.0079 µM
Vd [22]: 1.1 L/kg
AUC [23]: 67 µM·h
bioavailability [24]: 127%
clearance [25]: 8.2 mL/min/kg
half-life [26]: 2 h
Activity [27]: Not Active

Compound: Cc1cc(C#N)ccc1-c1ccnc(NCc2n[nH]c3nc(N)ccc23)c1.Cl
solubility [21]: > 4220 µM

Compound: N#Cc1cc(Cl)cc(Oc2cc(OCc3n[nH]c4nc(N)ccc34)ccc2Cl)c1
CC50 [2]: > 10 µM

EC50 [1]: 0.0032 µM
Compound: Cc1cccc(C)c1-c1cnnc(NCc2cc(-c3ccccc3)[nH]n2)n1
CC50 [2]: > 10 µM

EC50 [1]: > 10 µM
Compound: Cc1ccccc1-c1cccc(NCc2cc(-c3ccccc3)[nH]n2)n1
CC50 [2]: > 10 µM

EC50 [1]: 0.0017 µM
Compound: Cc1cc(C#N)ccc1-c1cnnc(NCc2cc(-c3ccccc3)[nH]n2)n1
CC50 [2]: > 10 µM

Compound: Cc1cc(C#N)ccc1-c1ccnc(NCc2n[nH]c3ncccc23)c1
EC50 [1]: 0.0011 µM
CC50 [2]: > 10 µM
solubility [3]: 3.7 µM (≈ 1.26 µg/mL)
solubility [4]: > 881 µM
IC50 [5]: 0.0012 µM
IC50 [6]: 0.01 µM
IC50 [8]: 0.0056 µM
